Source: PubChem BioAssay AID588760 (Johns Hopkins Ion Channel Center, 2011)
Calls of active or inactive are those of the source.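 The calls were made as follows: active = fitted dose response curve and peak inhibition of the Kir2.1 potassium channel above 30% at some dose; inactive = no dose response or no inhibition at any dose.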

These molecules were tested against Inward rectifier potassium channel 2 (Mus musculus) (UniProt P35561) (assay: Kir2.1 channel inhibition, specificity check, SAR follow-up, selectivity assay for KCNK9 inhibitor project, cell-based, FluxOR thallium flux, CRC round 3 (AID 588760)). Settings: Kir2.1-expressing cells, 20 min; series mostly up to 30 µM.
Chain of Inward rectifier potassium channel 2 (Mus musculus) (P35561 whole entry, looked up): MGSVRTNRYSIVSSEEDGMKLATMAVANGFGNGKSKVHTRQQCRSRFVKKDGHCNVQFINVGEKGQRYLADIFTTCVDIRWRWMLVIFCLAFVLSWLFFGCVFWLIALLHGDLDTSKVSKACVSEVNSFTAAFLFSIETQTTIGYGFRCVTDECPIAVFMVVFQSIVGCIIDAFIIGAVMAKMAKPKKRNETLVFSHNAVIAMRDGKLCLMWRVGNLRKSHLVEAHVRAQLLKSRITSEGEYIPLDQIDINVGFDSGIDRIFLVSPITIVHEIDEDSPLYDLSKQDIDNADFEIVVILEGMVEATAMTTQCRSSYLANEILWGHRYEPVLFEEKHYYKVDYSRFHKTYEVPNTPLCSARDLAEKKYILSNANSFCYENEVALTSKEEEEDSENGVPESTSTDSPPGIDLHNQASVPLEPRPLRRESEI
How it was run: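 Material: FluxOR-loaded Kir2.1 HEK293 cells | Times: 90 min dye load, 20 min compound, RT | Technique: Kinetic fluorescence of thallium-sensitive dye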

outcome, inactive:
CC(C1CC2CCC1C2)n1c(-c2ccco2)n[nH]c1=O (stereo unspecified), CC(C1CC2CCC1C2)n1c(-c2ccccn2)n[nH]c1=S (stereo unspecified), CC(C1C2CCC1CC2)n1c(-c2ccco2)n[nH]c1=S (stereo unspecified), COc1ccc(CCSc2nnc(-c3ccco3)n2C(C)C2CC3CCC2C3)cc1OC (stereo unspecified), S=c1[nH]nc(-c2ccco2)n1C1CC2CCC1C2 (stereo unspecified), CC(C)Oc1ccccc1C(=O)Nc1cccc(NC(=O)c2ccccc2OC(F)(F)F)c1, CC(C1CC2CCC1C2)n1c(SCC(=O)c2ccc3c(c2)OCO3)nnc1-c1ccco1 (stereo unspecified), CC(C1CC2CCC1C2)n1c(-c2ccco2)nnc1C(F)(F)F (stereo unspecified), CC(NC(=O)c1ccco1)C1CC2CCC1C2 (stereo unspecified), COc1cccc(-c2nnc(S(C)(=O)=O)n2C(C)C2CC3CCC2C3)c1 (stereo unspecified), CC(C1CC2CCC1C2)n1c(-c2cccn2C)n[nH]c1=S (stereo unspecified), CC(c1cccc2ccccc12)n1c(-c2ccco2)n[nH]c1=S (stereo unspecified), CC(C1CC2CCC1C2)n1c(-c2ccccc2F)n[nH]c1=S (stereo unspecified), CC(C1CC2CCC1C2)n1c(SCc2ccccc2)nnc1-c1ccco1 (stereo unspecified), CC(C1CC2CCC1C2)n1c(-c2ccncc2)n[nH]c1=S (stereo unspecified), COc1cccc(Cc2n[nH]c(=S)n2C(C)C2CC3CCC2C3)c1 (stereo unspecified), C[C@H](C1CCCCC1)n1c(-c2ccco2)n[nH]c1=S, CC(C)c1ccccc1C(=O)Nc1cccc(NC(=O)c2ccccc2OC(F)(F)F)c1, CC(C1CC2CCC1C2)n1c(-c2ccco2)n[nH]c1=S (stereo unspecified), CC(C1CC2CCC1C2)n1c(-c2cccc(N(C)C)c2)n[nH]c1=S (stereo unspecified), CC(C1CC2CCC1C2)n1c(SCC(=O)c2ccccc2)nnc1-c1ccco1 (stereo unspecified)
